What was measured:
Assay type in all cases: functional
[1] = Growth inhibition of human EKVX cells assessed as cell growth at 10^-7 M after 48 hrs by sulforhodamine B assay; settings: read-out: Activity
How it was run: (§1)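 Five-dose screen at NCI. Cells in RPMI 1640 with 5% FBS and 2 mM L-glutamine, seeded at 5000–40,000 cells/well and grown 24 h at 37 °C, 5% CO2 before dosing, with time-zero plates TCA-fixed. Drug diluted from DMSO stock to 0.01, 0.1, 1, 10 and 100 µM final, 48 h. Cells fixed with cold TCA (10% final), stained with 0.4% SRB and read at 515 nm. Percent growth from Tz, control and test absorbances; GI50, TGI and LC50 from dose-response curves.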

[2] = Growth inhibition of human Hs 578T cells after 48 hrs by sulforhodamine B assay; settings: for CC50: read-out: LC50 (the source's name)
How it was run: (§2)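 Adherent cells in RPMI 1640 with 5% FBS and 2 mM L-glutamine were plated at 5000–40,000 cells/well and grown 24 h. Five concentrations (0.01–100 µM, DMSO stock) were added for 48 h at 37 °C. Cells were fixed with cold TCA (10% final) and stained with SRB, read at 515 nm. GI50 came from log concentration–growth curves against time-zero and control plates.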

PC-3 = experiment: Growth inhibition of human PC3 cells assessed as cell growth at 10^-4 M after 48 hrs by sulforhodamine B assay; settings: PC-3, 48 h, read-out: Activity
UACC-62 = experiment: Growth inhibition of human UACC62 cells assessed as cell growth at 10^-5 M after 48 hrs by sulforhodamine B assay; settings: UACC-62, 48 h, read-out: Activity
[3] = Growth inhibition of human EKVX cells assessed as cell growth at 10^-6 M after 48 hrs by sulforhodamine B assay; settings: read-out: Activity; how it was run: as §1
A498 [4] = experiment: Growth inhibition of human A498 cells assessed as cell growth at 10^-8 M after 48 hrs by sulforhodamine B assay; settings: A498, 48 h, read-out: Activity
How it was run: (§3)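 Five-dose NCI-60 run (0.01, 0.1, 1, 10 and 100 µM, as 10-fold dilutions from a DMSO stock made at 400× the top final level). Cells were grown in RPMI 1640 with 5% FBS and 2 mM glutamine and plated for 24 h. They were then exposed for 48 h at 37 °C and 5% CO2. TCA fixation was followed by SRB staining with A515 read-out. Percent growth was taken relative to time-zero and control plates.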

KM12 [5] = experiment: Growth inhibition of human KM12 cells assessed as cell growth at 10^-6 M after 48 hrs by sulforhodamine B assay; settings: KM12, 48 h, read-out: Activity
SR = experiment: Growth inhibition of human SR cells assessed as cell growth at 10^-6 M after 48 hrs by sulforhodamine B assay; settings: read-out: Activity
NCI-H23 = experiment: Growth inhibition of human NCI-H23 cells assessed as cell growth at 10^-7 M after 48 hrs by sulforhodamine B assay; settings: NCI-H23, 48 h, read-out: Activity
MCF7 = experiment: Growth inhibition of human MCF7 cells assessed as cell growth at 10^-4 M after 48 hrs by sulforhodamine B assay; settings: MCF7, 48 h, read-out: Activity
SK-MEL-5 = experiment: Growth inhibition of human SK-MEL-5 cells assessed as cell growth at 10^-7 M after 48 hrs by sulforhodamine B assay; settings: SK-MEL-5, 48 h, read-out: Activity
MOLT-4 = experiment: Growth inhibition of human MOLT4 cells assessed as cell growth at 10^-7 M after 48 hrs by sulforhodamine B assay; settings: MOLT-4, 48 h, read-out: Activity
UO-31 = experiment: Growth inhibition of human UO31 cells assessed as cell growth at 10^-7 M after 48 hrs by sulforhodamine B assay; settings: UO-31, 48 h, read-out: Activity
A498 [6] = experiment: Growth inhibition of human A498 cells after 48 hrs by sulforhodamine B assay; settings: A498, 48 h; for CC50: read-out: LC50 (the source's name); how it was run: as §2
SK-MEL-28 = experiment: Growth inhibition of human SK-MEL-28 cells assessed as cell growth at 10^-8 M after 48 hrs by sulforhodamine B assay; settings: SK-MEL-28, 48 h, read-out: Activity
T47D = experiment: Growth inhibition of human T47D cells assessed as cell growth at 10^-8 M after 48 hrs by sulforhodamine B assay; settings: read-out: Activity
HCT-15 [7] = experiment: Growth inhibition of human HCT15 cells assessed as cell growth at 10^-7 M after 48 hrs by sulforhodamine B assay; settings: HCT-15, 48 h, read-out: Activity; how it was run: as §1
SF-268 [8] = experiment: Growth inhibition of human SF268 cells assessed as cell growth at 10^-5 M after 48 hrs by sulforhodamine B assay; settings: SF-268, 48 h, read-out: Activity
Malme-3M = experiment: Growth inhibition of human MALME-3M cells assessed as cell growth at 10^-4 M after 48 hrs by sulforhodamine B assay; settings: read-out: Activity
HCT-116 = experiment: Growth inhibition of human HCT116 cells after 48 hrs by sulforhodamine B assay; settings: HCT-116, 48 h; for CC50: read-out: LC50 (the source's name); how it was run: as §1
KM12 [9] = experiment: Growth inhibition of human KM12 cells assessed as cell growth at 10^-5 M after 48 hrs by sulforhodamine B assay; settings: KM12, 48 h, read-out: Activity
TK-10 = experiment: Growth inhibition of human TK10 cells assessed as cell growth at 10^-6 M after 48 hrs by sulforhodamine B assay; settings: TK-10, 48 h, read-out: Activity
SN12C [10] = experiment: Growth inhibition of human SN12C cells assessed as cell growth at 10^-8 M after 48 hrs by sulforhodamine B assay; settings: read-out: Activity
IGROV-1 = experiment: Growth inhibition of human IGROV1 cells assessed as cell growth at 10^-4 M after 48 hrs by sulforhodamine B assay; settings: IGROV-1, 48 h, read-out: Activity; how it was run: as §1
OVCAR-5 = experiment: Growth inhibition of human OVCAR5 cells assessed as cell growth at 10^-7 M after 48 hrs by sulforhodamine B assay; settings: OVCAR-5, 48 h, read-out: Activity
SN12C [11] = experiment: Growth inhibition of human SN12C cells assessed as cell growth at 10^-4 M after 48 hrs by sulforhodamine B assay; settings: read-out: Activity
MDA-MB-435 = experiment: Growth inhibition of human MDA-MB-435 cells assessed as cell growth at 10^-8 M after 48 hrs by sulforhodamine B assay; settings: MDA-MB-435, 48 h, read-out: Activity
HCT-15 [12] = experiment: Growth inhibition of human HCT15 cells after 48 hrs by sulforhodamine B assay; settings: HCT-15, 48 h; for CC50: read-out: LC50 (the source's name); how it was run: as §2
A549 = experiment: Growth inhibition of human A549/ATCC cells assessed as cell growth at 10^-6 M after 48 hrs by sulforhodamine B assay; settings: A549, 48 h, read-out: Activity; how it was run: as §3
SF-268 [13] = experiment: Growth inhibition of human SF268 cells after 48 hrs by sulforhodamine B assay; settings: SF-268, 48 h; for CC50: read-out: LC50 (the source's name); how it was run: as §2
HOP-92 = experiment: Growth inhibition of human HOP92 cells assessed as cell growth at 10^-6 M after 48 hrs by sulforhodamine B assay; settings: HOP-92, 48 h, read-out: Activity; how it was run: as §1

SMILES | growth at 0.1 µM [1] | CC50 [2] | growth at 100 µM (PC-3) | growth at 10 µM (UACC-62) | growth at 1 µM [3] | growth at 0.01 µM (A498 [4]) | growth at 1 µM (KM12 [5]) | growth at 1 µM (SR) | growth at 0.1 µM (NCI-H23) | growth at 100 µM (MCF7) | growth at 0.1 µM (SK-MEL-5) | growth at 0.1 µM (MOLT-4) | growth at 0.1 µM (UO-31) | CC50 (A498 [6]) | growth at 0.01 µM (SK-MEL-28) | growth at 0.01 µM (T47D) | growth at 0.1 µM (HCT-15 [7]) | growth at 10 µM (SF-268 [8]) | growth at 100 µM (Malme-3M) | TGI (HCT-116) | other results
O=S(=O)(Nc1ccc(Cl)cc1)c1ccc2nc(-c3ccccc3)c(-c3ccccc3)nc2c1 | 100% | > 100 µM | 42% | -22% | 91% | 75% | 102% | 81% | 92% | 76% | 95% | 94% | 89% | > 100 µM | 97% | 95% | 98% | 27% | 108% | > 100 µM | TGI [2]: > 100 µM; CC50 (HCT-116): > 100 µM; growth at 10 µM (KM12 [9]): 5%; growth at 1 µM (TK-10): 108%; growth at 0.01 µM (SN12C [10]): 95%; growth at 100 µM (IGROV-1): 73%; growth at 0.1 µM (OVCAR-5): 92%; growth at 100 µM (SN12C [11]): 78%; growth at 0.01 µM (MDA-MB-435): 97%; TGI (HCT-15 [12]): > 100 µM; CC50 (HCT-15 [12]): > 100 µM; growth at 1 µM (A549): 87%; TGI (SF-268 [13]): > 100 µM; CC50 (SF-268 [13]): > 100 µM; growth at 1 µM (HOP-92): 78%
O=S(=O)(Nc1ccccn1)c1ccc2nc(-c3ccccc3)c(-c3ccccc3)nc2c1 | 99% | > 100 µM | 23% | -13% | 89% | 88% | 99% | 66% | 94% | 40% | 92% | 95% | 88% | > 100 µM | 101% | 95% | 98% | 27% | 97% | > 100 µM | GI50 [2]: 1.56 µM; GI50 (A498 [6]): 1.67 µM; GI50 (HCT-116): 2.17 µM; CC50 (HCT-116): > 100 µM; growth at 10 µM (KM12 [9]): 6%; growth at 1 µM (TK-10): 114%; growth at 0.01 µM (SN12C [10]): 95%; growth at 100 µM (IGROV-1): 63%; growth at 0.1 µM (OVCAR-5): 93%; growth at 100 µM (SN12C [11]): 64%; growth at 0.01 µM (MDA-MB-435): 99%; TGI (HCT-15 [12]): > 100 µM; CC50 (HCT-15 [12]): > 100 µM; growth at 1 µM (A549): 96%; TGI (SF-268 [13]): > 100 µM; CC50 (SF-268 [13]): > 100 µM; growth at 1 µM (HOP-92): 77%

Reference: ChEMBL document CHEMBL2407075, “Sulphonamido-quinoxalines: search for anticancer agent” (Eur J Med Chem, 2013)
